Assay results taken from ChEMBL document CHEMBL1123457, “Effect of methoxy substitution on the adrenergic activity of three structurally related alpha 2-adrenoreceptor antagonists” (J Med Chem, 1986).

Legend:
[1] = target: T1, Alpha-2 adrenergic receptor (Mus musculus) (UniProt P30545+Q01338+Q01337); assay: Antagonist potency towards alpha-2 adrenergic receptor in the mouse isolated electrically stimulated vas deferens with reference to idazoxan (prejunctional); assay type: functional, tissue-based
How it was run: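 Mouse vas deferens (adult male MFI mice, >30 g) under 0.5 g tension in magnesium-free Krebs, 30 °C, 95% O2/5% CO2. Field stimulation at 0.1 Hz, 3-ms pulses, 100-140 V giving about 100 mg twitch, isometric recording. Twitches were inhibited by 110 nM clonidine in the Krebs.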

[2] = system: Adrenergic receptor alpha-1 (Rattus norvegicus); assay: Antagonist potency towards alpha-1 adrenergic receptor in the rat isolated anococcygeus with reference to pA2 idazoxan (postjunctional)
[3] = system: Adrenergic receptor alpha-1 (Rattus norvegicus); assay: Agonist potency towards alpha-1 adrenergic receptor in the rat isolated anococcygeus with reference to phenylephrine (postjunctional)
[4] = target: T2, Adrenergic receptor alpha-2 (Rattus norvegicus, UniProt P22086+P19328+P22909); assay: Antagonist potency towards alpha-2 adrenergic receptor in the rat electrically stimulated vas deferens with reference to P-aminoclonidine; assay type: functional, tissue-based
T2 sequence (P22086 whole entry): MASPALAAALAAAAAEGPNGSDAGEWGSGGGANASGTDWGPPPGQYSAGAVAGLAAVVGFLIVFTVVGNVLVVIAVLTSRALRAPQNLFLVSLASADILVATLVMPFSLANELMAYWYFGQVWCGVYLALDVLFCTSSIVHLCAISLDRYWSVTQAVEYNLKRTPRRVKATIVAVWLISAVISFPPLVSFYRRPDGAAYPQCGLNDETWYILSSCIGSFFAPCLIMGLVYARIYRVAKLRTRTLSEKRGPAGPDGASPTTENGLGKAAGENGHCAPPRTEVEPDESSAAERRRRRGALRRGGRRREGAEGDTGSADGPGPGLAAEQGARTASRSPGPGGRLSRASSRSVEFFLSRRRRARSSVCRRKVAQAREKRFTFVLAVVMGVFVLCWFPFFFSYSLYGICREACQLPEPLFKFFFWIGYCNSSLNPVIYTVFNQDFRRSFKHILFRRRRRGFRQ
T2 sequence (P19328 whole entry): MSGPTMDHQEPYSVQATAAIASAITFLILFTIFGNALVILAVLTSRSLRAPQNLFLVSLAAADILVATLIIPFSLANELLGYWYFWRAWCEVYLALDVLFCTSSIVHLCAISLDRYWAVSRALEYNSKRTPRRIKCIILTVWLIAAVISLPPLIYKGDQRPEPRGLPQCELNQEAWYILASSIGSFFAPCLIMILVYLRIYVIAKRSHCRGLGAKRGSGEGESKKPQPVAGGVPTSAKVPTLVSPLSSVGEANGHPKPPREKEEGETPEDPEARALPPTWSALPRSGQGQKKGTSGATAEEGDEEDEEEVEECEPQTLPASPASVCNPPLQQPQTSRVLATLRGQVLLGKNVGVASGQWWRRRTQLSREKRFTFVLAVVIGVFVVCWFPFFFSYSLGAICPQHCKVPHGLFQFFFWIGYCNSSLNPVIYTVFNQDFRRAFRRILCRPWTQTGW
T2 sequence (P22909 whole entry): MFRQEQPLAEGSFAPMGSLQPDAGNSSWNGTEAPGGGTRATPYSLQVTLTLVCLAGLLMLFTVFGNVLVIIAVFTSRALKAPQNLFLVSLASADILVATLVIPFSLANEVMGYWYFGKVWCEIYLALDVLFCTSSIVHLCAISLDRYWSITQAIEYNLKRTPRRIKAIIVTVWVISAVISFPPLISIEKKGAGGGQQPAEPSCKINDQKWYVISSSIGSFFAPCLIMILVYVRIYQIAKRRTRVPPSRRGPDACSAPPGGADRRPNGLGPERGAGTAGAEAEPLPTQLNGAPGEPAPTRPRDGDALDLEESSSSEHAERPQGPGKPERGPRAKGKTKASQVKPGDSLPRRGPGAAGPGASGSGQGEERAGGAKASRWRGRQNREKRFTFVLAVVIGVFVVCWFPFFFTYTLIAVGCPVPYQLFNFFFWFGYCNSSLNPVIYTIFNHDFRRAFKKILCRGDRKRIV

[5] = target: T3, Adrenergic receptor alpha-1 (Rattus norvegicus, UniProt P15823+P23944+P43140); assay: Antagonist potency towards alpha-1 adrenergic receptor in the rat electrically stimulated vas deferens with reference to phenylephrine; assay type: functional, tissue-based
T3 sequence (P15823 whole entry): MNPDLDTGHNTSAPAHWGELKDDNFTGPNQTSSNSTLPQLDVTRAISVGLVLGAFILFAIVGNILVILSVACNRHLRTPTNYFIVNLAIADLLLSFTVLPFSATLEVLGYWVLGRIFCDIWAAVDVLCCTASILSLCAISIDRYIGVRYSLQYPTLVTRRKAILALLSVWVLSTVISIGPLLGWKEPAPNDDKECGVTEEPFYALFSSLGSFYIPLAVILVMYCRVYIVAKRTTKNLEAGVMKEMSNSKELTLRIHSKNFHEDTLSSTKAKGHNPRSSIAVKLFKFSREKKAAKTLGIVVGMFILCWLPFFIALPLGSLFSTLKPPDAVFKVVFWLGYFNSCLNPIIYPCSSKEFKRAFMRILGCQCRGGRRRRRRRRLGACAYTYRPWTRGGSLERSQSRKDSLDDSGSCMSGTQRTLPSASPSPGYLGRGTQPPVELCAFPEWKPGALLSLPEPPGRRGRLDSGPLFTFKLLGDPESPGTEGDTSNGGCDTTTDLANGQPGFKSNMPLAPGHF
T3 sequence (P23944 whole entry): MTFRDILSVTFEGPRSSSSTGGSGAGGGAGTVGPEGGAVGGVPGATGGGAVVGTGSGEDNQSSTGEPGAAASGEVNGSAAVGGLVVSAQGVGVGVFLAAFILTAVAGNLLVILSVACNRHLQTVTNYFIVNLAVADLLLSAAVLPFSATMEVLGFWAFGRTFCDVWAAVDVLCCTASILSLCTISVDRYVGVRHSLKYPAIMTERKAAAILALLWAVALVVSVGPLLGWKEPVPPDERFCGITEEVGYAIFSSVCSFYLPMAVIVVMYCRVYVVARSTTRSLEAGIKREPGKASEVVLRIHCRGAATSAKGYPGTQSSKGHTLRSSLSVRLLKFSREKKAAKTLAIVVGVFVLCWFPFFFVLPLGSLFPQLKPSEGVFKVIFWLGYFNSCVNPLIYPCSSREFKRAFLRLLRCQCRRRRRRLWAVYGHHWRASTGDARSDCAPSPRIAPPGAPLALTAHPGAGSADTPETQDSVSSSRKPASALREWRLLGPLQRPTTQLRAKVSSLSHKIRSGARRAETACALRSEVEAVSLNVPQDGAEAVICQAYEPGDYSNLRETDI
T3 sequence (P43140 whole entry): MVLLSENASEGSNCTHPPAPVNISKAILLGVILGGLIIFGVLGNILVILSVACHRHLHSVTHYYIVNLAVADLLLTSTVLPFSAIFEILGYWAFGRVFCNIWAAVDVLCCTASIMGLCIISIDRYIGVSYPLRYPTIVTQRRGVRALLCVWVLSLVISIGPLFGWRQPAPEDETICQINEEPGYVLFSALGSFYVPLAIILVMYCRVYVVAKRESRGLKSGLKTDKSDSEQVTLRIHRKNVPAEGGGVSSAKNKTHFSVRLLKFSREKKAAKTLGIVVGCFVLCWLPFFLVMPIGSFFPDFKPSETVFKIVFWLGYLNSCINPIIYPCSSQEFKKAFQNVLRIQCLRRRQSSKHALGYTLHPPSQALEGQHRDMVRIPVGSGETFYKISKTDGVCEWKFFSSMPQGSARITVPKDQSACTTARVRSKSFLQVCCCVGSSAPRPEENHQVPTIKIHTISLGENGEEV

[6] = target: T1, Alpha-2 adrenergic receptor (Mus musculus); assay: Agonist potency towards alpha-2 adrenergic receptor in the mouse isolated electrically stimulated vas deferens with reference to clonidine (prejunctional); assay type: functional, tissue-based
How it was run: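 Mouse vas deferens from adult male MFI mice (>30 g), 0.5 g initial tension, in magnesium-free Krebs at 30 °C, gassed 95% O2/5% CO2. Field stimulation at 0.1 Hz with 3-ms pulses; voltage of 100-140 V set to give about 100 mg twitch, recorded isometrically. Repeated cumulative concentration-response curves to clonidine were run until ID50 values were consistent.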

[7] = target: T4, Adrenergic receptor alpha-1 (Rattus norvegicus) (UniProt P15823+P23944+P43140); assay: Antagonist potency towards alpha-1 adrenergic receptor in the rat isolated electrically stimulated vas deferens with reference to pA2 idazoxan (postjunctional); assay type: functional, tissue-based
[8] = target: T4, Adrenergic receptor alpha-1 (Rattus norvegicus); assay: Agonist potency towards alpha-1 adrenergic receptor in the rat isolated electrically stimulated vas deferens with reference to phenylephrine (postjunctional); assay type: functional, tissue-based
How it was run: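 Vas deferens in Krebs solution (NaCl 118 mM, KCl 4.7 mM, CaCl2 2.5 mM, KH2PO4 1.2 mM, MgSO4 0.6 mM, NaHCO3 25 mM, dextrose 11.1 mM), gassed with 95% O2/5% CO2, at 30 °C. Intramural nerves stimulated with 3-ms rectangular pulses, 40 V, 0.1 Hz. Contractions recorded isometrically.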

[9] = target: T4, Adrenergic receptor alpha-1 (Rattus norvegicus); assay: Antagonist potency towards alpha-1 adrenergic receptor in the rat isolated anococcygeus with reference to pA2 idazoxan (postjunctional)
[10] = system: Adrenergic receptor alpha-1 (Mus musculus); assay: Agonist potency towards alpha-1 adrenergic receptor in the mouse isolated electrically stimulated vas deferens with reference to phenylephrine (postjunctional)
Rattus norvegicus = species: Rattus norvegicus; assay: Agonist potency of phenylephrine in rat isolated anococcygeus muscle; assay type: functional, Muscle tissue

Potency [1] | Potency [2] | Potency [3] | pA2 [4] | pA2 [5] | Potency [6] | Potency [9] | Potency [10] | Compound | Potency [7] | Potency [8] | pD2 (Rattus norvegicus)
0.00065 | < 0.012 | 0 | 5.19 | < 4.48 | 0 |  |  | COC1(CN2CCCCC2)COc2ccccc2O1 (configuration not stated) |  |  | 
11.3 |  |  | 9.92 | 7.43 | 0 |  |  | COC1(C2=NCCN2)COc2ccccc2O1 (configuration not stated) | 8.3 | 0 | 
0.033 |  |  |  |  | 0 | 0.52 | 0 | CCN(CC)CC1COc2ccccc2O1 (configuration not stated) |  |  | 
0.0037 |  |  |  |  | 0 | < 0.012 | 0 | CCN(CC)CC1(OC)COc2ccccc2O1 (configuration not stated) |  |  | 

The remaining lines, values behind:

Compound | Potency [1] | Potency [2] | Potency [3] | pA2 [4] | pA2 [5] | Potency [6] | Potency [9] | Potency [10] | Potency [7] | Potency [8] | pD2 (Rattus norvegicus)
c1ccc2c(c1)OCC(CN1CCCCC1)O2 (configuration not stated) [PIPEROXAN] | 0.29 |  |  | 7.54 |  | 0 |  |  | 4.8 | 0 | 
CNC[C@H](O)c1cccc(O)c1 [PHENYLEPHRINE] |  |  |  |  |  |  |  |  |  |  | 6.54
c1ccc2c(c1)OCC(C1=NCCN1)O2 (configuration not stated) | 1 |  |  |  |  | 0 |  |  | 1 | 0 | 
Clc1ccc(OCC2=NCCN2)cc1Cl | 0.018 |  |  |  |  | < 0.0008 |  |  |  | 0.16 | 
COC(Oc1ccc(Cl)c(Cl)c1)C1=NCCN1 (configuration not stated) | 0.0021 |  |  |  |  | 0 | 0.063 | 0 |  |  | 
